MrgX1 allo act – allosterically activates human MrgX1 receptor signaling | Q96LB2 | MrgX1-HEK293, Fluo-4 calcium flux, FDSS; active compounds read high | B-score at 10 µM | actives 0.63% (n = 310,000);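 active means plate-corrected calcium response at least 3 library SD above typical, normal starting fluorescence, not activating the receptor alone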;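 further: compound read alongside a low EC10 to EC30 dose of BAM8-22 agonist; peak minus trough fluorescence over baseline measured at the second addition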
Target sequence (Q96LB2 whole entry, looked up): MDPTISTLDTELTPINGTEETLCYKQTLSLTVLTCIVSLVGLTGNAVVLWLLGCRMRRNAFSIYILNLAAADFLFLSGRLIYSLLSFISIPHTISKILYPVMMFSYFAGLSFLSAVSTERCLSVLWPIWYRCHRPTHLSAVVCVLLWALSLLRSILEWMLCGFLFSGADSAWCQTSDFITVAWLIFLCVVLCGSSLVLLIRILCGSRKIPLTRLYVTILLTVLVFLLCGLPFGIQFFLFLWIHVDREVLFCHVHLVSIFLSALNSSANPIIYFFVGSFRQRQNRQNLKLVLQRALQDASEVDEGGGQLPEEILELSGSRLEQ
RGS4 act – RGS4 potentiation or activation. B-score at 10 µM. actives 0.92% (n = 310,000). HEK293 M3R/inducible RGS4, carbachol calcium flux Fluo4; active compounds read low;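 active means B-score of the integrated calcium signal more than 4 SD below the library mean, with starting fluorescence not abnormally high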;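 further: negative B-score means reduced calcium response which marks RGS4 activation or potentiation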
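Assay system: Inducible-RGS4 HEK293 cells carrying M3 receptor | Schedule: Compound preincubation 20 min at room temperature before agonist | Signal: Kinetic calcium fluorescence imaging with Fluo4-AM dye, 2 µM | Read-out basis: B score from integrated fluorescence ratio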
RGS4 inh – human RGS4 inhibition. HEK293 M3R/RGS4 inducible, Fluo-4 calcium flux; active compounds read high; triggered by carbachol at its EC20. B-score at 10 µM. actives 0.45% (n = 310,000);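 active means B-score, a plate-corrected calcium signal, over three deviations above library mean, with baseline fluorescence within five deviations of library mean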;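 further: RGS4 expression induced by doxycycline in cells with stable M3 receptor; B-score is computed from the integrated fluorescence ratio over baseline after carbachol; higher B-score means a larger calcium signal and so more RGS4 inhibition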
Target sequence (P49798 whole entry, looked up): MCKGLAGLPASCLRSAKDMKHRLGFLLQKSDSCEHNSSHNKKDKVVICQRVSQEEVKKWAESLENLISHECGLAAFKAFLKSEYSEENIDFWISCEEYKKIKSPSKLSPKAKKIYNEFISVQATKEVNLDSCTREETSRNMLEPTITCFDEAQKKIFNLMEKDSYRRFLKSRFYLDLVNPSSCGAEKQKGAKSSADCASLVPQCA
MrgX1 agonist – human MrgX1 receptor agonism, primary screen | Q96LB2 | AID 588627 | actives 0.44% (n = 310,000) | B-score at 10 µM | MrgX1-HEK293 cells, Fluo-4 calcium fluorescence, agonist mode; active compounds read high;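 active means calcium response B-score plate-corrected fluorescence ratio at least 3 library SD, with starting fluorescence B-score inside 5 SD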
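Test system: HEK293 cells stably expressing human MrgX1 receptor; amount: 15,000 cells per well; doses: compound delivered in addition one of three; times: overnight plating before 1 h dye loading; detection: Fluo-4 NW calcium-flux fluorescence, kinetic read; read-out basis: B-scored fluorescence response ratio; controls: positive and negative controls per plate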
MrgX1 antagonist – human MrgX1 receptor antagonism, primary screen; Q96LB2; MRGX1-HEK293 calcium flux, Fluo-4, BAM8-22 antagonism; active compounds read low; B-score at 10 µM; actives 1.3% (n = 310,000); AID 588676;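 active means calcium-response B-score plate-corrected more than 3 library SD below zero, starting fluorescence within 5 deviations, no agonist response on first addition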;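 further: peak minus trough fluorescence over baseline after final BAM8-22 challenge near maximal dose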
Starred values were filed as active, the others as inactive; i = inactive; nt = no result shown. Shown are actives, neighbours in structure and some others; about 3.5% of the full set was active somewhere.

SMILES | MrgX1 allo act | RGS4 act | RGS4 inh | MrgX1 agonist | MrgX1 antagonist
COc1ccc2nc(NC(=O)C3=NN(c4ccccc4)C(=O)CC3)sc2c1 | i | i | i | i | -5.6*
CN(C)S(=O)(=O)c1cccc(NC(=O)COC(=O)CNC(=O)c2cccc([N+](=O)[O-])c2)c1 | i | i | i | i | i
C=C(CC1([C@@H](NP(=O)(c2ccccc2)c2ccccc2)[C@H]2C[C@@H]2CCCC)CC1)c1ccccc1 | i | i | i | i | -4.8*
Cc1c(C(=O)/C=C/c2cccs2)oc2ccc(F)cc12 | i | i | i | i | -6*
CCOC(=O)c1cnc2ccc(C(=O)OC)cc2c1Nc1ccc(C(=O)O)cc1 | i | i | i | i | i
N#Cc1cnn(-c2ccccc2)c1NC(=O)CN1CCN(c2ccccc2)CC1 | i | i | i | i | i
Cc1cccc(CC(=O)N2CCC(N3CCC(C(=O)N4CCOCC4)CC3)CC2)c1 | i | i | i | i | i
C/C(=N\NC(=O)C1CC1)c1ccc(Cl)c(Cl)c1 | i | i | i | i | i
CCN(CCn1cccn1)C(=O)c1ccc2nc(Cc3ccc(OC)cc3)oc2c1 | i | i | i | i | i
CC(=O)Oc1c(Cl)cc(Cl)cc1/C=C/c1ccc2ccccc2n1 | i | i | i | i | -8.3*
Cc1onc(-c2c(F)cccc2Cl)c1C(=O)NC(=S)Nc1c(C)n(C)n(-c2ccccc2)c1=O | i | -9.9* | i | i | i
O=C(/C=C/c1ccccc1Cl)NCc1cccs1 | i | i | i | i | i
O=[N+]([O-])c1ccc(OCC(O)CNC2CCCC2)cc1 (stereo not given) | i | i | i | 28* | i
CCCCCCCCNC(=O)/C(C#N)=C/c1ccccc1[N+](=O)[O-] | i | -7.9* | i | i | i
CC1=Nc2ccccc2/C1=C/c1sc(=N)n(-c2nccs2)c1O | i | i | i | 46* | i
Cc1ccc(-n2nc(C)c(/C=N/NC(=O)c3cccnc3)c2Cl)cc1 | i | i | i | i | -4.8*
O=[N+]([O-])c1ccc(N/N=C/c2ccc(OCc3cccc4ccccc34)cc2)nc1 | i | i | i | i | i
COc1ccc(OC)c(S(=O)(=O)N2CCC3(CC2)OCCN3S(=O)(=O)c2cccs2)c1 | i | -7.5* | i | i | i
CCN1CCN(CCCNC(=O)CCC(=O)N2CCOc3ccc(Cl)cc32)CC1 | i | i | i | i | i
Cc1cccc(OCC(=O)Nc2ccc(C(=O)Nc3ccccc3C(=O)O)cc2)c1C | i | i | i | i | i
COc1ccccc1C(=O)NCCC(=O)N1CCN(c2cccc(C(F)(F)F)c2)CC1 | i | i | i | i | i
COC(=O)c1cc(C(=O)OC)n(Cc2ccc(F)cc2)n1 | i | i | i | i | i
CN(CC(=O)Nc1ccccc1Cl)CC(=O)Nc1ccccc1[N+](=O)[O-] | 10* | i | i | i | i
O=c1c2cc(Br)ccc2nc(-c2ccc([N+](=O)[O-])cc2)n1O | i | i | i | 133* | i
CN1CCN(c2ccccc2/C=C2/C(=O)Nc3ccccc32)CC1 | i | -8.5* | i | i | i
SMILES | MrgX1 allo act | RGS4 act | RGS4 inh | MrgX1 agonist | MrgX1 antagonist
CC(=O)Nc1ccc(S(=O)(=O)NCCC(=O)Nc2ccc(C)c(F)c2)cc1 | i | i | i | i | i
O=C(CSC1=NCCS1)c1ccc(Cl)cc1 | i | i | i | i | i
O=C1c2cccc3c([N+](=O)[O-])ccc(c23)C(=O)N1c1ccccn1 | i | -7.8* | i | i | i
O=C(/C=C/c1ccccc1)c1ccc2c(c1)OCCCCO2 | 16* | i | i | i | i
Cc1ccc(F)cc1NC(=O)CSc1nnc(CNC(=O)c2ccco2)n1C | i | i | i | i | i
Cc1ccc([N+](=O)[O-])c(OCCn2cnc3ccccc32)c1 | 10* | i | i | i | i
O=C(NC1CC1)c1ccc(-n2cccc2)cc1 | i | i | i | i | i
C=CCc1cccc2cc(C(=O)Nc3cccc(C(=O)O)c3)c(=O)oc12 | 7.6* | i | i | i | i
CC(C)N1CCc2c(sc(NC(=S)NC(=O)c3ccccc3)c2C#N)C1 | i | i | i | i | i
C#CCSc1nnc(-c2ccc(O)cc2)o1 | i | i | i | i | -7.6*
O=c1cc(N2CCCCC2)c(-c2ccccc2)nn1Cc1c(Cl)cccc1Cl | i | -7.1* | i | i | i
Cc1ccc(NC(=S)N2CC(C)OC(C)C2)cc1C (stereo not given) | i | i | i | i | i
CN1/C(=C/C=C(/C#N)C(N)=O)C(C)(C)c2ccccc21 | i | i | i | 33* | i
O=C(Nc1c(O)c2ccccc2[nH]c1=O)c1ccco1 | i | i | i | i | i
CCn1c(=O)n(CCc2ccccc2)c(=O)c2c3c(sc21)CCCC3 | i | i | i | i | i
CCOC(=O)c1cccc(NC(=O)Nc2ccc3c(c2)C(=O)OC3)c1 | i | i | i | i | i
C/C(=N\NC(=O)COc1ccc(C)cc1[N+](=O)[O-])c1cccs1 | i | i | i | i | -6.5*
O=C(CCC(=O)OCC(=O)c1ccc([N+](=O)[O-])cc1)Nc1ccccc1Cl | i | i | i | i | -5.5*
Cc1ccc(C(=O)N(c2ccccc2)C2CC(C)N(C(=O)c3ccco3)c3ccccc32)cc1 (stereo not given) | 17* | i | i | i | i

Source: PubChem
